{"data": "Assay results of several laboratories", "note": "Protocols differ between the studies behind these lines."}
{"Compound": "CC(C)Oc1cccc(-c2cnc(N3CCC(C(N)=O)CC3)s2)c1", "system": "male Swiss mouse, brain", "conditions": "oral, 30 mg/kg, 1 h, single dose", "quantity": "concentration", "result": "207 ng/g"}
{"Compound": "O=c1nc(N2CCN(CC3CCCCC3)CC2)sc2c([N+](=O)[O-])cc(C(F)(F)F)cc12", "system": "CD-1 mouse, lung", "conditions": "oral, 100 mg/kg, 15 min", "quantity": "concentration", "result": "431 ng/mL"}
{"Compound": "c1cnc2ccc(Nc3nc(NC4CC4)c4nc[nH]c4n3)cc2c1", "system": "human, plasma", "conditions": "oral, 400 mg/m², patients", "quantity": "MRT(0-t)", "result": "6.8 h"}
{"Compound": "CC(C)(C)c1ccc(O)c(CN(Cc2cc(C(C)(C)C)ccc2O)C2CCC(NC(N)=O)CC2)c1 (centres unmarked)", "system": "male C57BL/6 mouse, brain", "conditions": "intraperitoneal, 10 mg/kg, single dose", "quantity": "half-life", "result": "7.08 h"}
{"Compound": "O=C(O)C1CCN(c2ncc(-c3ccc4c(c3)OCCCO4)s2)CC1", "system": "male Swiss mouse, plasma", "conditions": "oral, 30 mg/kg, 4 h, single dose", "quantity": "concentration", "result": "3890 ng/mL"}
{"Compound": "CC(C)(Nc1nc(-c2ccccn2)nc2ccccc12)c1ccccn1", "system": "female BALB/c mouse, plasma", "conditions": "oral, 50 mg/kg, 2 h", "quantity": "concentration", "result": "4230 ng/mL"}
{"Compound": "CC(C)(O)c1ccccc1-c1ccc2[nH]c(/C=C/c3ccc(C(F)(F)F)cc3)nc2c1", "system": "male human, plasma", "conditions": "oral, 5 mg, single dose, fasted, healthy volunteers", "quantity": "MRT", "result": "43.6 h"}
{"Compound": "CC(C)CN(C[C@@H](O)[C@H](Cc1ccccc1)NC(=O)O[C@H]1CO[C@H]2OCC[C@H]21)S(=O)(=O)c1ccc(N)cc1", "system": "BALB/c mouse, plasma", "conditions": "intravenous, 2.5 mg/kg, 6 h", "quantity": "concentration", "result": "4.19 ng/mL"}
